Results reported in ChEMBL document CHEMBL5303300, “EUbOPEN Chemogenomics Library - Multiplex” (2023).
Where “and” joins values, the source holds several entries; their conditions need not be identical. Equal entries are not always repeated.

System: Fibroblast
Experiment: Multiplex assay against human fibroblast
Format: toxicity, cell-based
Settings: number of replicates 2
Procedure, shortened: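 Cells stained live at seeding with Hoechst33342, BioTracker Green Microtubule Cytoskeleton Dye, MitoTracker Red and Annexin V Alexa Fluor 680 were imaged on a CQ1 microscope at 37°C and 5% CO2 after compound addition. Their classification by CellPathfinder machine-learning gating ran from Hoechst high-intensity objects versus normal cells, to healthy, pyknosed or fragmented nuclei among normal cells, to mitotic or apoptotic among pyknosed cells. Tubulin, mitochondrial-mass and membrane-permeability phenotypes are per cents of healthy-nucleus cells.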

[1] = 12 h, 1 µM, compound concentration 1 uM
[2] = 12 h, 10 µM, compound concentration 10 uM
[3] = 24 h, 1 µM, compound concentration 1 uM
[4] = 24 h, 10 µM, compound concentration 10 uM
[5] = 48 h, 1 µM, compound concentration 1 uM
[6] = 48 h, 10 µM, compound concentration 10 uM

SMILES: COc1ccc(-c2cc3c(C)nc(N)nc3n([C@H]3CC[C@H](OCCO)CC3)c2=O)cn1 [PF-04691502]
- Population Apoptotic (%) [1]: 34% and 55%
- Population Fragmented Nuclei (%) [1]: 15% and 13%
- Population Healthy Nuclei (%) [1]: 73% and 71%
- Population Hoechst High Intensity Objects (%) [1]: 0%
- Population Membrane Permeable-Phenotype (%) [1]: 3%
- Population Mitochondria Different-Phenotype (%) [1]: 3% and 1%
- Population Mitotic Cells (%) [1]: 65% and 45%
- Population Normal (%) [1]: 100%
- Population Pyknosed Nuclei (%) [1]: 10% and 15%
- Population Tubulin-Different-Phenotype (%) [1]: 11% and 8%
- Total Cell Count [1]: 270 and 253
- Population Apoptotic (%) [2]: 55% and 54%
- Population Fragmented Nuclei (%) [2]: 29% and 27%
- Population Healthy Nuclei (%) [2]: 51% and 60%
- Population Hoechst High Intensity Objects (%) [2]: 1% and 0%
- Population Membrane Permeable-Phenotype (%) [2]: 5% and 9%
- Population Mitochondria Different-Phenotype (%) [2]: 3% and 1%
- Population Mitotic Cells (%) [2]: 44% and 45%
- Population Normal (%) [2]: 98% and 100%
- Population Pyknosed Nuclei (%) [2]: 18% and 11%
- Population Tubulin-Different-Phenotype (%) [2]: 26% and 18%
- Total Cell Count [2]: 185 and 202
- Population Apoptotic (%) [3]: 62% and 58%
- Population Fragmented Nuclei (%) [3]: 7% and 9%
- Population Healthy Nuclei (%) [3]: 80% and 72%
- Population Hoechst High Intensity Objects (%) [3]: 0%
- Population Membrane Permeable-Phenotype (%) [3]: 4% and 2%
- Population Mitochondria Different-Phenotype (%) [3]: 1%
- Population Mitotic Cells (%) [3]: 37% and 41%
- Population Normal (%) [3]: 99%
- Population Pyknosed Nuclei (%) [3]: 12% and 17%
- Population Tubulin-Different-Phenotype (%) [3]: 7% and 3%
- Total Cell Count [3]: 262 and 247
- Population Apoptotic (%) [4]: 59% and 65%
- Population Fragmented Nuclei (%) [4]: 20%
- Population Healthy Nuclei (%) [4]: 60% and 66%
- Population Hoechst High Intensity Objects (%) [4]: 0%
- Population Membrane Permeable-Phenotype (%) [4]: 10% and 8%
- Population Mitochondria Different-Phenotype (%) [4]: 0% and 1%
- Population Mitotic Cells (%) [4]: 40% and 34%
- Population Normal (%) [4]: 99% and 100%
- Population Pyknosed Nuclei (%) [4]: 20% and 13%
- Population Tubulin-Different-Phenotype (%) [4]: 27% and 23%
- Total Cell Count [4]: 161 and 176
- Population Apoptotic (%) [5]: 60% and 59%
- Population Fragmented Nuclei (%) [5]: 8% and 12%
- Population Healthy Nuclei (%) [5]: 80% and 72%
- Population Hoechst High Intensity Objects (%) [5]: 0%
- Population Membrane Permeable-Phenotype (%) [5]: 5%
- Population Mitochondria Different-Phenotype (%) [5]: 0%
- Population Mitotic Cells (%) [5]: 39% and 40%
- Population Normal (%) [5]: 100%
- Population Pyknosed Nuclei (%) [5]: 10% and 15%
- Population Tubulin-Different-Phenotype (%) [5]: 6% and 4%
- Total Cell Count [5]: 258 and 245
- Population Apoptotic (%) [6]: 66%
- Population Fragmented Nuclei (%) [6]: 12% and 22%
- Population Healthy Nuclei (%) [6]: 59%
- Population Hoechst High Intensity Objects (%) [6]: 0%
- Population Membrane Permeable-Phenotype (%) [6]: 7% and 4%
- Population Mitochondria Different-Phenotype (%) [6]: 1%
- Population Mitotic Cells (%) [6]: 33%
- Population Normal (%) [6]: 100%
- Population Pyknosed Nuclei (%) [6]: 27% and 17%
- Population Tubulin-Different-Phenotype (%) [6]: 32% and 19%
- Total Cell Count [6]: 140 and 170

SMILES: OC(c1ccc(-c2ccc(CN3CCN(Cc4ccncc4)CC3)cc2)c(F)c1)(C(F)(F)F)C(F)(F)F
- Population Apoptotic (%) [1]: 54% and 23%
- Population Fragmented Nuclei (%) [1]: 5% and 6%
- Population Healthy Nuclei (%) [1]: 43% and 70%
- Population Hoechst High Intensity Objects (%) [1]: 0%
- Population Membrane Permeable-Phenotype (%) [1]: 8% and 3%
- Population Mitochondria Different-Phenotype (%) [1]: 0% and 1%
- Population Mitotic Cells (%) [1]: 45% and 76%
- Population Normal (%) [1]: 100%
- Population Pyknosed Nuclei (%) [1]: 50% and 23%
- Population Tubulin-Different-Phenotype (%) [1]: 6% and 8%
- Total Cell Count [1]: 108 and 164
- Population Apoptotic (%) [2]: 31% and 45%
- Population Fragmented Nuclei (%) [2]: 10% and 16%
- Population Healthy Nuclei (%) [2]: 70% and 63%
- Population Hoechst High Intensity Objects (%) [2]: 0%
- Population Membrane Permeable-Phenotype (%) [2]: 6% and 8%
- Population Mitochondria Different-Phenotype (%) [2]: 0% and 3%
- Population Mitotic Cells (%) [2]: 68% and 55%
- Population Normal (%) [2]: 100% and 99%
- Population Pyknosed Nuclei (%) [2]: 18% and 19%
- Population Tubulin-Different-Phenotype (%) [2]: 24% and 25%
- Total Cell Count [2]: 156 and 204
- Population Apoptotic (%) [3]: 61% and 55%
- Population Fragmented Nuclei (%) [3]: 6% and 10%
- Population Healthy Nuclei (%) [3]: 45% and 65%
- Population Hoechst High Intensity Objects (%) [3]: 0%
- Population Membrane Permeable-Phenotype (%) [3]: 12% and 7%
- Population Mitochondria Different-Phenotype (%) [3]: 2% and 3%
- Population Mitotic Cells (%) [3]: 38% and 44%
- Population Normal (%) [3]: 100%
- Population Pyknosed Nuclei (%) [3]: 47% and 23%
- Population Tubulin-Different-Phenotype (%) [3]: 16% and 15%
- Total Cell Count [3]: 109 and 151
- Population Apoptotic (%) [4]: 44% and 45%
- Population Fragmented Nuclei (%) [4]: 7% and 13%
- Population Healthy Nuclei (%) [4]: 74% and 61%
- Population Hoechst High Intensity Objects (%) [4]: 0%
- Population Membrane Permeable-Phenotype (%) [4]: 3% and 7%
- Population Mitochondria Different-Phenotype (%) [4]: 1% and 3%
- Population Mitotic Cells (%) [4]: 56% and 54%
- Population Normal (%) [4]: 99% and 100%
- Population Pyknosed Nuclei (%) [4]: 17% and 24%
- Population Tubulin-Different-Phenotype (%) [4]: 16% and 23%
- Total Cell Count [4]: 144 and 197
- Population Apoptotic (%) [5]: 74% and 80%
- Population Fragmented Nuclei (%) [5]: 16% and 17%
- Population Healthy Nuclei (%) [5]: 53% and 61%
- Population Hoechst High Intensity Objects (%) [5]: 0%
- Population Membrane Permeable-Phenotype (%) [5]: 11% and 5%
- Population Mitochondria Different-Phenotype (%) [5]: 0%
- Population Mitotic Cells (%) [5]: 25% and 19%
- Population Normal (%) [5]: 100%
- Population Pyknosed Nuclei (%) [5]: 29% and 21%
- Population Tubulin-Different-Phenotype (%) [5]: 11% and 12%
- Total Cell Count [5]: 118 and 167
- Population Apoptotic (%) [6]: 73% and 77%
- Population Fragmented Nuclei (%) [6]: 14% and 16%
- Population Healthy Nuclei (%) [6]: 73% and 71%
- Population Hoechst High Intensity Objects (%) [6]: 0%
- Population Membrane Permeable-Phenotype (%) [6]: 6% and 4%
- Population Mitochondria Different-Phenotype (%) [6]: 0% and 2%
- Population Mitotic Cells (%) [6]: 26% and 22%
- Population Normal (%) [6]: 100%
- Population Pyknosed Nuclei (%) [6]: 11% and 12%
- Population Tubulin-Different-Phenotype (%) [6]: 16% and 12%
- Total Cell Count [6]: 162 and 183
